We go through five compounds from ChEMBL document CHEMBL5634209, “Computational design, synthesis, and assessment of 3-(4-(4-(1,3,4-oxadiazol-2-yl)-1H-imidazol-2-yl)phenyl)-1,2,4-oxadiazole derivatives as effective epidermal growth factor receptor inhibitors: a prospective strategy for anticancer therapy” (RSC Med Chem, 2024).

Broadly, the IC50 is the point on the concentration scale where inhibition reaches its midpoint.

SMILES strings stand for the structures.

Epidermal growth factor receptor (Homo sapiens, UniProt P00533), sequence (P00533 whole entry): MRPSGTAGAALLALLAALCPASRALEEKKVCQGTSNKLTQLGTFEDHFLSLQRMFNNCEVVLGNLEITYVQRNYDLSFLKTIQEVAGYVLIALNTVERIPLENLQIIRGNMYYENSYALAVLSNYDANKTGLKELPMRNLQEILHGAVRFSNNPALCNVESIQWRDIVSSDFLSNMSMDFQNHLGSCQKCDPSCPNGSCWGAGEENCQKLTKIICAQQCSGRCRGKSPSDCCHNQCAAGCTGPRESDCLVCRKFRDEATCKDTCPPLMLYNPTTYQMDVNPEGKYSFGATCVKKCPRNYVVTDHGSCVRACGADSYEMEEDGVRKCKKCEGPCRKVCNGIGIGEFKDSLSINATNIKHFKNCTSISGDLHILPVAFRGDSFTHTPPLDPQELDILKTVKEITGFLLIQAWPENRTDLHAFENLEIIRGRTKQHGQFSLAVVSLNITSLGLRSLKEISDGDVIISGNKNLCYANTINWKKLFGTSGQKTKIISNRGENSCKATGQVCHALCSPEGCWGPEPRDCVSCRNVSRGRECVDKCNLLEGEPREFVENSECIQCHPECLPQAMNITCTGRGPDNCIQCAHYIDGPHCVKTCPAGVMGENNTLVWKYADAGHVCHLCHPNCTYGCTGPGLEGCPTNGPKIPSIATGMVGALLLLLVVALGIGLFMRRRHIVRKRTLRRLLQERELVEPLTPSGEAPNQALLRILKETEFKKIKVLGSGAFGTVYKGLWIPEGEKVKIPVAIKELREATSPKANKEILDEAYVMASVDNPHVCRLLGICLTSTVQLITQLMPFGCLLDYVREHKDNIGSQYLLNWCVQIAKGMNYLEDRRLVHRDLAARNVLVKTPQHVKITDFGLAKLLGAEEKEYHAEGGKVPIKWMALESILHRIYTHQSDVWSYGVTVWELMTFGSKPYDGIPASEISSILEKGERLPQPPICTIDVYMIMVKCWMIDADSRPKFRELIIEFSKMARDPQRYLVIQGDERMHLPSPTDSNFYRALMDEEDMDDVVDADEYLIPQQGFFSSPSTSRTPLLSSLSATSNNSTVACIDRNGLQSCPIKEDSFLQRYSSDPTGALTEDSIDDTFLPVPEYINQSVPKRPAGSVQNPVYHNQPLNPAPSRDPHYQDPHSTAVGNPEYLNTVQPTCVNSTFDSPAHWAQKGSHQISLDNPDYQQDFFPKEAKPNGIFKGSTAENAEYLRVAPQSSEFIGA

The first series relates to PC-3. Nature of the series: Antiproliferative activity against human PC-3 cells assessed as reduction in cell viability measured after 48 hrs by MTT assay. In kind it is functional, cell-based. Particulars: PC-3, 48 h. A digest of the protocol: (§1)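 Cells were grown at 37 °C in 5% CO2 in medium with 10% FBS: RPMI-1640 for A549, DU-145 and HepG2, and DMEM/F12 for PC-3. They were seeded at 5×10^3/well. At 70–80% confluence they were exposed to a concentration range diluted from a 60 mM DMSO stock for 48 h at 37 °C, with 0.1% DMSO as vehicle. MTT 5 mg/mL stock was added for 4 h, formazan dissolved in DMSO, A570 read, and % inhibition calculated against control. IC50 was taken from the concentration series.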
Background: Tetrazolium dyes change colour on reduction, which living cells bring about.
In the case of `O=[N+]([O-])c1cc(-c2nc(-c3ccc(-c4nc(-c5nnc(-c6ccncc6)o5)c[nH]4)cc3)no2)cc([N+](=O)[O-])c1`, the IC50 was found to be 6220 nM.
For the compound `Cc1ccc(-c2nc(-c3ccc(-c4nc(-c5nnc(-c6ccncc6)o5)c[nH]4)cc3)no2)cc1`, the IC50 was found to be 1870 nM.
For `COc1ccc(-c2nc(-c3ccc(-c4nc(-c5nnc(-c6ccncc6)o5)c[nH]4)cc3)no2)cc1`, the IC50 was determined as 1290 nM.
Same read-out and setting: the value for `COc1cc([C@@H]2c3cc4c(cc3[C@@H](O[C@@H]3O[C@@H]5CO[C@@H](C)O[C@H]5[C@H](O)[C@H]3O)[C@H]3COC(=O)[C@H]23)OCO4)cc(OC)c1O` [ETOPOSIDE] was 2390 nM; that for `Clc1ccc(-c2nc(-c3ccc(-c4nc(-c5nnc(-c6ccncc6)o5)c[nH]4)cc3)no2)cc1` was 4580 nM.

Another series relates to A549. Nature of the series: Antiproliferative activity against human A549 cells assessed as reduction in cell viability measured after 48 hrs by MTT assay. In kind it is functional, cell-based. The settings on record: A549, 48 h. The method, boiled down:
as §1
On to `O=[N+]([O-])c1cc(-c2nc(-c3ccc(-c4nc(-c5nnc(-c6ccncc6)o5)c[nH]4)cc3)no2)cc([N+](=O)[O-])c1`, for which the half-maximal inhibitory concentration (IC50) worked out at 5490 nM.
With `Cc1ccc(-c2nc(-c3ccc(-c4nc(-c5nnc(-c6ccncc6)o5)c[nH]4)cc3)no2)cc1`, the half-inhibitory concentration (IC50) is 2030 nM.
As for `COc1ccc(-c2nc(-c3ccc(-c4nc(-c5nnc(-c6ccncc6)o5)c[nH]4)cc3)no2)cc1`, the IC50 amounted to 1100 nM.
On to `COc1cc([C@@H]2c3cc4c(cc3[C@@H](O[C@@H]3O[C@@H]5CO[C@@H](C)O[C@H]5[C@H](O)[C@H]3O)[C@H]3COC(=O)[C@H]23)OCO4)cc(OC)c1O` [ETOPOSIDE], for which the IC50 was determined as 3080 nM.
`Clc1ccc(-c2nc(-c3ccc(-c4nc(-c5nnc(-c6ccncc6)o5)c[nH]4)cc3)no2)cc1`: the IC50 was determined as 4840 nM.

For another series, the system named is HepG2. Nature of the series: Antiproliferative activity against human HepG2 cells assessed as reduction in cell viability measured after 48 hrs by MTT assay. Format: functional, cell-based. Particulars: HepG2, 48 h. The method, boiled down:
as §1
As for `O=[N+]([O-])c1cc(-c2nc(-c3ccc(-c4nc(-c5nnc(-c6ccncc6)o5)c[nH]4)cc3)no2)cc([N+](=O)[O-])c1`, the concentration for half-maximal inhibition (IC50) was 3610 nM.
With `Cc1ccc(-c2nc(-c3ccc(-c4nc(-c5nnc(-c6ccncc6)o5)c[nH]4)cc3)no2)cc1`, the IC50 came to 2120 nM.
With `COc1ccc(-c2nc(-c3ccc(-c4nc(-c5nnc(-c6ccncc6)o5)c[nH]4)cc3)no2)cc1`, the IC50 is 1240 nM.
Still for that read-out and setting: the value for `COc1cc([C@@H]2c3cc4c(cc3[C@@H](O[C@@H]3O[C@@H]5CO[C@@H](C)O[C@H]5[C@H](O)[C@H]3O)[C@H]3COC(=O)[C@H]23)OCO4)cc(OC)c1O` [ETOPOSIDE] was 2110 nM.
For `Clc1ccc(-c2nc(-c3ccc(-c4nc(-c5nnc(-c6ccncc6)o5)c[nH]4)cc3)no2)cc1`, the IC50 was 5780 nM.

Another series concerns DU-145. Nature of the series: Antiproliferative activity against human DU-145 cells assessed as reduction in cell viability measured after 48 hrs by MTT assay. In kind it is functional, cell-based. The settings on record: DU-145, 48 h. A digest of the protocol:
as §1
For the compound `Cc1ccc(-c2nc(-c3ccc(-c4nc(-c5nnc(-c6ccncc6)o5)c[nH]4)cc3)no2)cc1`, the IC50 came out at 2340 nM.
Same read-out and setting: the value for `COc1ccc(-c2nc(-c3ccc(-c4nc(-c5nnc(-c6ccncc6)o5)c[nH]4)cc3)no2)cc1` was 1740 nM; that for `COc1cc([C@@H]2c3cc4c(cc3[C@@H](O[C@@H]3O[C@@H]5CO[C@@H](C)O[C@H]5[C@H](O)[C@H]3O)[C@H]3COC(=O)[C@H]23)OCO4)cc(OC)c1O` [ETOPOSIDE] was 1970 nM.

System in a further series: not listed separately
Nature of the series: Cytotoxicity against African green monkey Vero cells assessed as reduction in cell viability measured after 48 hrs by MTT assay. In kind it is toxicity, cell-based. The settings on record: African green monkey (Chlorocebus sabaeus).
Take `O=[N+]([O-])c1cc(-c2nc(-c3ccc(-c4nc(-c5nnc(-c6ccncc6)o5)c[nH]4)cc3)no2)cc([N+](=O)[O-])c1`: the 50% inhibitory concentration (IC50) at 48 h was greater than 25000 nM.
Consider `Cc1ccc(-c2nc(-c3ccc(-c4nc(-c5nnc(-c6ccncc6)o5)c[nH]4)cc3)no2)cc1`, for which the 50% inhibitory concentration (IC50) at 48 h was greater than 15000 nM.
For `COc1ccc(-c2nc(-c3ccc(-c4nc(-c5nnc(-c6ccncc6)o5)c[nH]4)cc3)no2)cc1`, the half-maximal inhibitory concentration (IC50) at 48 h is greater than 16000 nM.
In the case of `COc1cc([C@@H]2c3cc4c(cc3[C@@H](O[C@@H]3O[C@@H]5CO[C@@H](C)O[C@H]5[C@H](O)[C@H]3O)[C@H]3COC(=O)[C@H]23)OCO4)cc(OC)c1O` [ETOPOSIDE], the IC50 at 48 h was greater than 25000 nM.
In the case of `Clc1ccc(-c2nc(-c3ccc(-c4nc(-c5nnc(-c6ccncc6)o5)c[nH]4)cc3)no2)cc1`, the IC50 at 48 h was greater than 25000 nM.

System in another series: not listed separately
Nature of the series: Selectivity index, ratio of IC50 for cytotoxicity against African green monkey Vero cells to IC50 for antiproliferative activity against human PC-3 cells. Format: toxicity, cell-based. Particulars: Vero cells versus PC-3 cells, read-out: Ratio IC50.
Regarding `O=[N+]([O-])c1cc(-c2nc(-c3ccc(-c4nc(-c5nnc(-c6ccncc6)o5)c[nH]4)cc3)no2)cc([N+](=O)[O-])c1`, the selectivity ratio was 4.01.
Take `Cc1ccc(-c2nc(-c3ccc(-c4nc(-c5nnc(-c6ccncc6)o5)c[nH]4)cc3)no2)cc1`: the selectivity ratio came out at 8.02.
The same measure, in the same setting: the result for `COc1ccc(-c2nc(-c3ccc(-c4nc(-c5nnc(-c6ccncc6)o5)c[nH]4)cc3)no2)cc1` reads 12.4.
On to `COc1cc([C@@H]2c3cc4c(cc3[C@@H](O[C@@H]3O[C@@H]5CO[C@@H](C)O[C@H]5[C@H](O)[C@H]3O)[C@H]3COC(=O)[C@H]23)OCO4)cc(OC)c1O` [ETOPOSIDE], for which the selectivity ratio was determined as 10.5.
For `Clc1ccc(-c2nc(-c3ccc(-c4nc(-c5nnc(-c6ccncc6)o5)c[nH]4)cc3)no2)cc1`, the selectivity ratio was 5.46.

System in another series: not listed separately
Nature of the series: Selectivity index, ratio of IC50 for cytotoxicity against African green monkey Vero cells to IC50 for antiproliferative activity against human A549 cells. Format: toxicity, cell-based. Particulars: Vero cells versus A549 cells, read-out: Ratio IC50.
In the case of `O=[N+]([O-])c1cc(-c2nc(-c3ccc(-c4nc(-c5nnc(-c6ccncc6)o5)c[nH]4)cc3)no2)cc([N+](=O)[O-])c1`, the selectivity ratio is 4.55.
Still for that read-out and setting: the result for `Cc1ccc(-c2nc(-c3ccc(-c4nc(-c5nnc(-c6ccncc6)o5)c[nH]4)cc3)no2)cc1` reads 7.38; that for `COc1ccc(-c2nc(-c3ccc(-c4nc(-c5nnc(-c6ccncc6)o5)c[nH]4)cc3)no2)cc1`, 14.5; that for `COc1cc([C@@H]2c3cc4c(cc3[C@@H](O[C@@H]3O[C@@H]5CO[C@@H](C)O[C@H]5[C@H](O)[C@H]3O)[C@H]3COC(=O)[C@H]23)OCO4)cc(OC)c1O` [ETOPOSIDE], 8.11.
With `Clc1ccc(-c2nc(-c3ccc(-c4nc(-c5nnc(-c6ccncc6)o5)c[nH]4)cc3)no2)cc1`, the selectivity ratio amounted to 5.16.

System in another series: not listed separately
Nature of the series: Selectivity index, ratio of IC50 for cytotoxicity against African green monkey Vero cells to IC50 for antiproliferative activity against human HepG2 cells. Format: toxicity, cell-based. Particulars: Vero cells versus HepG2 cells, read-out: Ratio IC50.
Turning to `O=[N+]([O-])c1cc(-c2nc(-c3ccc(-c4nc(-c5nnc(-c6ccncc6)o5)c[nH]4)cc3)no2)cc([N+](=O)[O-])c1`, the selectivity ratio worked out at 6.92.
Regarding `Cc1ccc(-c2nc(-c3ccc(-c4nc(-c5nnc(-c6ccncc6)o5)c[nH]4)cc3)no2)cc1`, the selectivity ratio was found to be 7.1.
On the same count and under the same terms, the result for `COc1ccc(-c2nc(-c3ccc(-c4nc(-c5nnc(-c6ccncc6)o5)c[nH]4)cc3)no2)cc1` reads 12.9.
As to `COc1cc([C@@H]2c3cc4c(cc3[C@@H](O[C@@H]3O[C@@H]5CO[C@@H](C)O[C@H]5[C@H](O)[C@H]3O)[C@H]3COC(=O)[C@H]23)OCO4)cc(OC)c1O` [ETOPOSIDE], the selectivity ratio is 11.8.
For the compound `Clc1ccc(-c2nc(-c3ccc(-c4nc(-c5nnc(-c6ccncc6)o5)c[nH]4)cc3)no2)cc1`, the selectivity ratio amounted to 4.32.

System in another series: not listed separately
Nature of the series: Selectivity index, ratio of IC50 for cytotoxicity against African green monkey Vero cells to IC50 for antiproliferative activity against human DU-145 cells. Format: toxicity, cell-based. Particulars: Vero cells versus DU-145 cells, read-out: Ratio IC50.
As for `Cc1ccc(-c2nc(-c3ccc(-c4nc(-c5nnc(-c6ccncc6)o5)c[nH]4)cc3)no2)cc1`, the selectivity ratio is 6.41.
In the case of `COc1ccc(-c2nc(-c3ccc(-c4nc(-c5nnc(-c6ccncc6)o5)c[nH]4)cc3)no2)cc1`, the selectivity ratio amounted to 9.2.
Consider `COc1cc([C@@H]2c3cc4c(cc3[C@@H](O[C@@H]3O[C@@H]5CO[C@@H](C)O[C@H]5[C@H](O)[C@H]3O)[C@H]3COC(=O)[C@H]23)OCO4)cc(OC)c1O` [ETOPOSIDE], for which the selectivity ratio is 12.7.

Another series concerns the target Epidermal growth factor receptor (Homo sapiens, UniProt P00533). Nature of the series: Inhibition of wild type EGFR (unknown origin) incubated for 40 mins by Kinase Glo Max reagent based luminescence analysis.
Conditions: not given
A general note: Kinase-Glo measures the ATP left after a reaction by luminescence.
Regarding `COc1ccc(-c2nc(-c3ccc(-c4nc(-c5nnc(-c6ccncc6)o5)c[nH]4)cc3)no2)cc1`, the IC50 came to 958 nM.

The target in the next series is Epidermal growth factor receptor (Homo sapiens, UniProt P00533, T790M). Nature of the series: Inhibition of EGFR T790M mutant (unknown origin) incubated for 40 mins by Kinase Glo Max reagent based luminescence analysis.
Epidermal growth factor receptor (Homo sapiens, UniProt P00533, T790M), sequence (P00533 25-1210 T790M limits assumed): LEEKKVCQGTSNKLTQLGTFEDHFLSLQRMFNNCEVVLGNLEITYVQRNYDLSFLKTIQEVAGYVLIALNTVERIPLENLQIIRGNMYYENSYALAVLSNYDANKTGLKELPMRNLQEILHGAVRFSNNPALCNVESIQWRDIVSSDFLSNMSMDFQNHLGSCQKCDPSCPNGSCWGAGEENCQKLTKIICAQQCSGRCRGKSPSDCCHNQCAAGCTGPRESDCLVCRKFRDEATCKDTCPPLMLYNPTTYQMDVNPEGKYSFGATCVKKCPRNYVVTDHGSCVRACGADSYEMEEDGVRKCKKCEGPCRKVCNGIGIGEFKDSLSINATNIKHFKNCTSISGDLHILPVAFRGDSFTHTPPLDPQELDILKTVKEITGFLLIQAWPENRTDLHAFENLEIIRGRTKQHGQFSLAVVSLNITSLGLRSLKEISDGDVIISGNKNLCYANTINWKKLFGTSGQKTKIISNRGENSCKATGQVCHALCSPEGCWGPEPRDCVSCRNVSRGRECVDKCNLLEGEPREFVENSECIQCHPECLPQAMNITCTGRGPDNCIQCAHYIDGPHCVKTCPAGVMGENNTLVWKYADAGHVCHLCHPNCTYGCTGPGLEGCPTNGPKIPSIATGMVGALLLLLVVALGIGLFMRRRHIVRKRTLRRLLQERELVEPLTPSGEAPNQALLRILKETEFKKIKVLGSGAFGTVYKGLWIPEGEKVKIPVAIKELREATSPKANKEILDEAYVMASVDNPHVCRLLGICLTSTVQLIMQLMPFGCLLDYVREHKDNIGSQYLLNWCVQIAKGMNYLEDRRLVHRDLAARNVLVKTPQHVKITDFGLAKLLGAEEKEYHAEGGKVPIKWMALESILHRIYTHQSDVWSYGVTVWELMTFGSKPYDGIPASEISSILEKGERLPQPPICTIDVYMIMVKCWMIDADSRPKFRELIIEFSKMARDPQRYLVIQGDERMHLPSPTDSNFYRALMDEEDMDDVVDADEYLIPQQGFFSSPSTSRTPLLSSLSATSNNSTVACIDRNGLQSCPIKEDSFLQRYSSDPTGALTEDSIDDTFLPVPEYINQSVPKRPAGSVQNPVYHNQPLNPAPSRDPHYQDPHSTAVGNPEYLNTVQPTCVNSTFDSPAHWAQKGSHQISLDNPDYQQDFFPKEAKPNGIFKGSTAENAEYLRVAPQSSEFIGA
Conditions: not given
For `COc1ccc(-c2nc(-c3ccc(-c4nc(-c5nnc(-c6ccncc6)o5)c[nH]4)cc3)no2)cc1`, the 50% inhibitory concentration (IC50) came out at 1190 nM.
